Results from ChEMBL document CHEMBL1151472, “In vitro interactions between tacrolimus and azoles against Candida albicans determined by different methods” (2008).
≈ marks a conversion by molar mass, not a printed value.

How the values were obtained:
Assay type in all cases: functional
Candida albicans [1] = experiment: Antimicrobial activity against azole-resistant Candida albicans isolate CA10 assessed as growth at 0.5 ug/ml co-treated with 0.016 ug/ml calcineurin signaling inhibitor tacrolimus after 48 hrs by microdilution checkboard technique relative to control; design: scale not given: the % may be the effect or the level left
In short: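 Checkerboard microdilution in MOPS-buffered RPMI 1640 (pH 7.0, 2% dextrose). Final ranges: azole 0.125–128 μg/ml (FLC) or 0.008–8 μg/ml (ITR, VRC), tacrolimus 0.002–0.125 μg/ml; solvent 1% in single-drug wells. Inoculum 2.5 × 10^3 CFU/ml, 35°C, 48 h. Growth % = background-subtracted OD492 of each well / drug-free well. Triplicate on different days.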

Candida albicans [2] = experiment: Antimicrobial activity against azole-susceptible Candida albicans isolate CA8 after 48 hrs by broth microdilution method; conditions: isolate CA8, 48 h
In short: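 CLSI M27-A2 broth microdilution was run in RPMI 1640 (pH 7.0, 2% dextrose, 0.165 M MOPS). Inoculum was 2.5 × 10^3 CFU/ml, incubated 35°C for 48 h without shaking. Plates were read visually (0–5 scale) and at OD 492 nm. MIC80 = lowest concentration giving an 80% absorbance decrease vs drug-free control. Triplicate.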

Candida albicans [3] = experiment: Antimicrobial activity against azole-resistant Candida albicans isolate CA10 assessed as growth at 4 ug/ml cotreated with 0.002 ug/ml calcineurin signaling inhibitor tacrolimus after 48 hrs by microdilution checkerboard technique relative to control; design: scale not given: the % may be the effect or the level left
In short: (§1)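 CA10 in RPMI 1640 with 2% dextrose and 0.165 M MOPS, pH 7.0. Checkerboard used twofold dilutions, with azole alone in row H and the drug-free growth control in well H1. Final inoculum was 2.5 × 10^3 CFU/ml, incubated 35°C for 48 h, with OD read at 492 nm. Growth % = background-subtracted well OD / drug-free well OD. Run in triplicate on different days.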

Candida albicans [4] = experiment: Antimicrobial activity against azole-resistant Candida albicans isolate CA10 assessed as growth at 64 ug/ml co-treated with 0.008 ug/ml calcineurin signaling inhibitor tacrolimus after 48 hrs by microdilution checkboard technique relative to control; design: scale not given: the % may be the effect or the level left; in short: as §1
Candida albicans [5] = experiment: Antimicrobial activity against azole-resistant Candida albicans isolate CA10 assessed as growth at 4 ug/ml cotreated with 0.008 ug/ml calcineurin signaling inhibitor tacrolimus after 48 hrs by microdilution checkerboard technique relative to control; design: scale not given: the % may be the effect or the level left; in short: as §1

## OC(Cn1cncn1)(Cn1cncn1)c1ccc(F)cc1F [FLUCONAZOLE]
Candida albicans [1]
  Activity: 21%
Candida albicans [2]
  MIC: 0.25 µg/mL (≈ 0.816 µM)
Candida albicans [3]
  Activity: 44%
Candida albicans [4]
  Activity: 21%
Candida albicans [5]
  Activity: 30%
